CHOP inh – blocks CHOP induction under ER stress; 220,000 tested, 3.8% active; AID 2732; CHO-K1 CHOP-promoter luciferase, tunicamycin-induced, 15-18 h; inhibition, % at 10 µM;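 active means compounds that reduced the stress-induced luciferase reporter signal by more than about 70% of percent inhibition, limit read from the data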;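 further: 0% = tunicamycin plus vehicle and 100% = wells without tunicamycin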
Gli-Sufu block – blocks Gli-Sufu signaling in a luciferase reporter. Sufu-KO-LIGHT fibroblasts, Gli luciferase reporter luminescence. inhibition, % at 5 µM. 340,000 tested, 0.74% active. AID 588413;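 active means inhibition above about 55%, limit read from the data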;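 further: 0% = DMSO-treated cells and 100% = wells with medium but no cells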
697 NFkB inh – inhibitors of the PMA/ionomycin-induced NF-kB reporter in 697 B cells | 697 B-cell NF-kB luciferase reporter, 16 h | AID 435022 | inhibition, % at 4 µM | 330,000 tested, 0.33% active; in the data active means inhibition above about 35%
UPR XBP1 act – adaptive UPR (XBP1) activation; activation, % at 20 µM; CHO-XBP1 luciferase reporter, IRE1-XBP1 UPR activation, luminescence; percent of tunicamycin response, DMSO as zero; 330,000 tested, 0.33% active;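 active means versus positive control, 20 µM dose yields 30% or more activation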;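 further: 100% = tunicamycin at 10 µg/mL and 0% = DMSO only wells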
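Test system: CHO-XBP1 luciferase reporter cells | Buffer or medium: Serum-containing F12 medium, 10% FBS | Schedule: 6 h compound exposure at 37 °C, 5% CO2 | Detection: Steady-Glo luciferase glow luminescence, 10 min after reagent addition | Read-out basis: Activation, % of tunicamycin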
Jurkat NFkB inh – lowers PMA/ionomycin-induced NF-kB signal in Jurkat cells. PMA/ionomycin-induced NF-kB luciferase reporter, luminescence. inhibition, % at 4 µM. 330,000 tested, 0.53% active; in the data active means inhibition above about 50%
CHOP UPR activ – activators of apoptotic arm of unfolded protein response (CHOP); CHO-CHOP luciferase reporter, UPR activation, luminescence; percent of tunicamycin response over DMSO baseline; activation, % at 10 µM; 330,000 tested, 0.34% active; AID 449763;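 active means at 10 µM dose, activation of 40% or more, normalized to positive control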;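 further: 100% = tunicamycin at 10 µg/mL and 0% = DMSO alone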
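Assay system: CHO-CHOP cells, stable luciferase reporter of PERK-eIF2a-CHOP signalling / Buffer or medium: F12 plus 10% serum / Compound dosing: one dose, 10 µM in 0.5% DMSO / Times: 6 h compound treatment, 37 °C / Technique: luciferase luminescence / Read-out: % reporter activation, DMSO baseline versus tunicamycin full activation / Benchmarks: tunicamycin and DMSO controls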
CHOP confirm – confirmation of CHOP induction inhibitors; shares compounds with CHOP inh; CHO-CHOP promoter luciferase reporter, tunicamycin-induced, luminescence; inhibition, % at 10 µM; 2,100 tested, 45% active; AID 504437;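 active means mean of three repeat readings of reporter signal inhibition above a set limit, cut at about 70% in these data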;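 further: 0% = tunicamycin plus vehicle and 100% = wells lacking tunicamycin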
An asterisk follows results filed as active; . = no result given. Compounds with a hit are over-represented: about 3.9% of the library has one in this group of screens.

SMILES | CHOP inh | Gli-Sufu block | 697 NFkB inh | UPR XBP1 act | Jurkat NFkB inh | CHOP UPR activ | CHOP confirm
Cc1ccc(NC2=C/C(=N\S(=O)(=O)c3cccs3)c3ccccc3C2=O)c(C)c1 | . | 65* | -189 | -3 | -10 | -4 | 119*
CCOC(=O)c1cc(-c2cccs2)nc2c1c(C)nn2-c1ccccn1 | 99* | 12 | 1 | 9 | 2 | -2 | 100*
CCCc1ccc2oc(C(=O)N3CCN(c4cnccn4)CC3)c(C)c2c1 | . | 12 | -10 | -1 | 11 | 2 | .
CCOc1ccc(-c2nc(N)ncc2Oc2ccccc2Br)c(O)c1 | 106* | 16 | 22 | -1 | 2 | -4 | 47
Cn1c2ccccc2c(=O)c2c(=O)n(C3CCCCC3)c(-c3cccs3)nc21 | 97* | 19 | -7 | 17 | 15 | -1 | 42
COc1ccccc1NCC(=O)N/N=C(\C)c1ccc(Br)s1 | 98* | -3 | -6 | 0 | -1 | 2 | 40
O=C(CN1C(=O)S/C(=C\c2ccc(Cl)cc2)C1=O)NC1C=CS(=O)(=O)C1 (configuration not stated) | . | 10 | -41 | 1 | 19 | 4 | .
O=C(Nc1ccnn1C1CCN(Cc2cc(Cl)ccc2O)CC1)C1CC1 | . | 11 | 0 | -4 | -3 | -2 | .
Cc1ccc(NC(=O)/C=C/c2cccc(C(F)(F)F)c2)cc1 | 35 | -4 | -8 | 0 | 2 | 7 | .
Cc1ccc(NC(=O)c2ccc(S(=O)(=O)N3CCCC3)cc2)nc1 | . | -9 | -20 | 1 | -7 | 1 | .
OCCNCc1cc(Br)ccc1OCc1ccccc1 | 6 | 28 | -5 | -2 | 2 | -1 | .
Cn1nnnc1-c1cc(Br)ccc1NC(=O)c1ccccc1 | 76* | -11 | -5 | 0 | -4 | -1 | .
CCC(C)(C)NC(=O)C(c1cccn1C)N(Cc1ccc(OC)cc1)C(=O)Cn1nnc2ccccc21 (configuration not stated) | 103* | -3 | 8 | 0 | -9 | 4 | 59
COc1cc(/C=C2\CC/C(=C\c3cc(OC)c(O)c(OC)c3)C2=O)cc(OC)c1O | 101* | 12 | 9 | -2 | -1 | -4 | 101*
O=C(Cc1cccc2ccccc12)NC(NC(=S)Nc1ccccc1Cl)C(Cl)(Cl)Cl (configuration not stated) | 104* | 2 | 16 | 0 | -3 | 0 | -14
CCn1ncc(Cl)c1C(=O)Nc1cc(Cl)ccc1Cl | 100* | -9 | -4 | 0 | -3 | -4 | 17
CC(=O)C1=C(C)NC(SCC(=O)c2ccc(-c3ccccc3)cc2)=C(C#N)C1c1cccnc1 (configuration not stated) | 97* | . | -37 | 9 | -14 | 3 | 21
CCCn1c(=O)c(C(=O)NNC(=O)c2ccc(Cl)cc2Cl)c(O)c2ccccc21 | . | -8 | -1 | 6 | -2 | 2 | .
O=C(C[n+]1cccc(CO)c1)Nc1nc2ccccc2s1 | 2 | -4 | -36 | 3 | -13 | 2 | .
CCOc1ccc(NS(=O)(=O)c2ccc(C(=O)N3CCN(c4ncccn4)CC3)cc2)cc1 | 31 | 28 | -31 | -3 | 20 | -2 | .
Nc1nonc1C(=O)NCCN=Cc1cc(Cc2ccccc2)cc(Br)c1O | 104* | 0 | -13 | 0 | -3 | 0 | 12
Cc1cc(Cl)n2c(nc3ccccc32)c1C#N | 108* | -2 | . | . | . | . | 133*
COc1ccc(NC(=O)c2oc3ccccc3c2NC(=O)C2CC2)cc1 | 23 | 2 | -4 | 2 | -8 | 1 | .
CC(/C=C/C(=O)c1ccc(C)cc1)=C\c1ccccc1 | 91* | 2 | -17 | -2 | -18 | 5 | .
N=C1/C(=C\c2ccc(-c3ccc(C(=O)O)cc3)o2)C(=O)N=C2SC=C(c3ccccc3)N12 | 100* | -1 | . | . | . | . | 38
SMILES | CHOP inh | Gli-Sufu block | 697 NFkB inh | UPR XBP1 act | Jurkat NFkB inh | CHOP UPR activ | CHOP confirm
COc1ccc(CCN2C(=O)N[C@@H](CCC(=O)O)C2=O)cc1 | . | -20 | 12 | 1 | 6 | -2 | .
Cc1ccc(S(=O)(=O)c2nc(S(C)(=O)=O)sc2N2CCCCC2C)cc1 (configuration not stated) | . | 1 | -26 | -5 | 2 | -2 | .
COCCNC(=O)C(c1ccc(Cl)cc1)N(CCOC)C(=O)CCC(=O)Nc1ccccn1 (configuration not stated) | . | 11 | 9 | 1 | 0 | 0 | .
Cc1ccc(O)c(-c2cc(-c3cccc(F)c3)n[nH]2)c1 | 102* | 25 | -46 | 4 | -22 | 4 | 12
CCCCc1c(C)c(C#N)c2[nH]c3ccccc3n2c1=O | 103* | 27 | -8 | 0 | 10 | -2 | 56
Cc1nc(SCC(=O)Nc2ccc(C)c(F)c2)c2oc3ccccc3c2n1 | 102* | 4 | -15 | 2 | -8 | -1 | 110*
CCNc1nc2c(c(=O)n(C)c(=O)n2C)n1CCCc1ccccc1 | . | 12 | -20 | -5 | -2 | -2 | .
COc1ccc(-n2c(C)c(C)c3c(NCCCO)ncnc32)cc1 | . | 6 | -29 | 6 | -41 | 3 | .
CC/C(=N/Nc1cccc(Cl)c1)c1cnnc(SC)n1 | -5 | 0 | -24 | -2 | -4 | -1 | .
CN(C)S(=O)(=O)c1ccc(C(=O)NNC(=O)C23CC4CC(CC(C4)C2)C3)cc1 | . | -10 | 15 | 0 | 6 | -2 | .
COc1ccc(/C=N/NC(=O)c2nc(Cl)c(Cl)c(N)c2Cl)cc1COc1ccc(F)cc1F | 100* | 8 | -74 | 6 | -7 | 3 | 36
Cc1ccc(C)n1-n1cnc2sc3c(c2c1=O)CCCCC3 | 34 | -22 | -14 | -2 | -20 | -1 | .
O=C(c1ccc(COc2ccc3ccccc3c2)o1)N1N=C(C(F)F)CC1(O)C(F)F (configuration not stated) | 111* | 3 | -12 | -1 | -13 | -1 | 56
NC(=O)c1cc(-c2ccccc2)nc(N2CCCCCC2)n1 | 103* | 2 | -9 | -2 | 0 | 3 | 108*
COc1ccc(N(CC(=O)NN=C2CCN(C)CC2)S(=O)(=O)c2ccccc2)c(OC)c1 | . | 26 | -2 | -3 | 3 | 1 | .
Cc1cc2c3c(c1)C(C)(c1ccccc1)CC(C)(C)N3C(=O)C21C(C#N)=C(N)OC2=C1C(=O)CC(C)(C)C2 (configuration not stated) | 107* | 3 | 29 | 2 | 10 | -1 | 97*
CC(C)(C)c1ccc(C(=O)NC(=S)NNC(=O)c2cccs2)cc1 | 107* | -7 | . | . | . | . | 134*
COc1ccc(CNCC(O)(c2ccccc2)c2ccc(F)cc2)cc1 (configuration not stated) | . | -36 | -17 | -1 | -10 | 0 | .

Screening results: PubChem BioAssay, several laboratories
